Values after ≈ are worked out from the molar mass of the structure shown.
How the values were obtained:
[1] = target: T1, Aminopeptidase N (Plasmodium falciparum FcB1/Columbia, UniProt O96935); experiment: Inhibition of Plasmodium falciparum FcB1 M1 aminopeptidase
T1 sequence (O96935 whole entry): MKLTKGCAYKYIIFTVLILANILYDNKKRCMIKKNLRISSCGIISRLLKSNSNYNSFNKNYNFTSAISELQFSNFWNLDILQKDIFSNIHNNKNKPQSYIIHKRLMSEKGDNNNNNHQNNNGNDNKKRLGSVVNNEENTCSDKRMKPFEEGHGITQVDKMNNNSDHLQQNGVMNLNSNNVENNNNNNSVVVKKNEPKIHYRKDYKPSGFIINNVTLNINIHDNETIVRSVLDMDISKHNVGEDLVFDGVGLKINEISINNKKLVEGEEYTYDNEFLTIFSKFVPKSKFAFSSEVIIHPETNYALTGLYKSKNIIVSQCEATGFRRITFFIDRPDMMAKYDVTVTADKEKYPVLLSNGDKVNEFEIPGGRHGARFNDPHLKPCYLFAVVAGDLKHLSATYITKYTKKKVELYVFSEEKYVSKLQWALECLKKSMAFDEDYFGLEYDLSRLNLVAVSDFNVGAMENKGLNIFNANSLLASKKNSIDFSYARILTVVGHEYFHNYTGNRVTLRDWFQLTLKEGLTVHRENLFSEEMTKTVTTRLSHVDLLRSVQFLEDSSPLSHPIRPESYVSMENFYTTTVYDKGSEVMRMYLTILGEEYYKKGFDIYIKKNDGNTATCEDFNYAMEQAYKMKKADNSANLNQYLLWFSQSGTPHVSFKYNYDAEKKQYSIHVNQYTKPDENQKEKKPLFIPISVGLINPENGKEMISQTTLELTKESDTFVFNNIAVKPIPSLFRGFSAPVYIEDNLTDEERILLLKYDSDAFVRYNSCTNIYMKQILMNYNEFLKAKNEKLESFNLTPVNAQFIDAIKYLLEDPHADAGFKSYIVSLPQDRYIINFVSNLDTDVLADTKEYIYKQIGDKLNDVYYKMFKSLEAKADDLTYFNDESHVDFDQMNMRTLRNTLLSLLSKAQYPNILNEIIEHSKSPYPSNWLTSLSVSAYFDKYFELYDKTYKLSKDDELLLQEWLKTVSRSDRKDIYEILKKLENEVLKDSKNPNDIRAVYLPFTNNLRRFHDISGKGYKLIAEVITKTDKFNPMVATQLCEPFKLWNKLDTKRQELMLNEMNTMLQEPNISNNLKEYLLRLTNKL
Summary of the method: (§1)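 Native enzyme purified from P. falciparum FcB1, diluted 10-fold in 25 mM Tris-HCl pH 7.4. Preincubated with inhibitor for 10 min at room temperature, then Leu-pNA substrate added (0.3 mM stock, Km 0.099 mM). Kinetics followed at 405 nm at room temperature. Initial velocities normalized to a no-inhibitor control. Single-point screen at 10 µM; IC50 from velocity versus inhibitor concentration curves. Bestatin used as reference.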

[2] = target: T2, Aminopeptidase N (Sus scrofa, UniProt P15145); experiment: Inhibition of pig kidney microsomal APN
T2 sequence (P15145 whole entry): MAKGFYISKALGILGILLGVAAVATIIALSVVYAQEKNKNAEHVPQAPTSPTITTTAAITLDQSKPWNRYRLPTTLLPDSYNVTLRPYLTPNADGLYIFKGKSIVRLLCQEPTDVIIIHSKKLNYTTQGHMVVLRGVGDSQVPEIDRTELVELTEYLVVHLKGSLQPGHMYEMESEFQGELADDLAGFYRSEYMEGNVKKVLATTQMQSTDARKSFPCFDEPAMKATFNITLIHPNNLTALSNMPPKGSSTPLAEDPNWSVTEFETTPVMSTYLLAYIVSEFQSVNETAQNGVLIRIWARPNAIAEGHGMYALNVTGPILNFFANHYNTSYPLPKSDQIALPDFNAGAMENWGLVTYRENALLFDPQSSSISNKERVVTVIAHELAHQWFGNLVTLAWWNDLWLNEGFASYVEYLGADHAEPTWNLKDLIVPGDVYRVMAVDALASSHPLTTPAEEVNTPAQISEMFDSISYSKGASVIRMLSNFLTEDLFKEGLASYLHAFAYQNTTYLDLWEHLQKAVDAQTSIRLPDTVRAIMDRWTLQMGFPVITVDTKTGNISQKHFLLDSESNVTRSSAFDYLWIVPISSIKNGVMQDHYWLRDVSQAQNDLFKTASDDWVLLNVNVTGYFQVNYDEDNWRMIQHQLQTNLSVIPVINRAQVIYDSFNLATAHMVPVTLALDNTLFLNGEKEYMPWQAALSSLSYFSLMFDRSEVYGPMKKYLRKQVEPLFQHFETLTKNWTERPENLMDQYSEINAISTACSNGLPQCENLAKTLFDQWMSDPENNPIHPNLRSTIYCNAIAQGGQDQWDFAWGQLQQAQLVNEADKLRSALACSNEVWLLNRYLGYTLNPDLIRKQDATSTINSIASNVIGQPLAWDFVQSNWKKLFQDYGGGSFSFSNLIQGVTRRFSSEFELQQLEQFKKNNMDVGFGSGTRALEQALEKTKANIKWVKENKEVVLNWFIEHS
Summary of the method: (§2)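 Porcine kidney microsomal APN (ammonium sulfate suspension) diluted 600-fold in 25 mM Tris-HCl pH 7.4. Preincubated with inhibitor for 10 min at room temperature, then Leu-pNA added (0.3 mM stock). Hydrolysis followed at 405 nm at room temperature. Rates normalized to a no-inhibitor control. Single point at 10 µM; IC50 from concentration-velocity curves. Bestatin used as reference.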

[3] = test system: Plasmodium falciparum; experiment: Antimalarial activity against chloroquine-sensitive Plasmodium falciparum F32; type: functional, organism-based
Summary of the method: (§3)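 Asexual P. falciparum kept continuously on human erythrocytes; modified semiautomated microdilution method. Serially diluted drug added to asynchronous cultures (0.5% parasitemia, 1% final hematocrit) for 24 h at 37 °C, then [3H]hypoxanthine added per well. Growth inhibition from incorporated radioactivity relative to drug-free control on the same plate; IC50 from concentration-response curve, mean of three independent experiments.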

[4] = Stability in Zucker FA/FA rat plasma at 37degC; type: ADME, organism-based; conditions: read-out: Stability (converted)
Summary of the method: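 Compound at 100 µM final in male Zucker FA/FA rat plasma, stirred at 37 °C. Samples taken from 0 to 96 h, acidified with 0.14 M phosphoric acid and spiked with internal standard. Extracted three times with AcOEt and quantified by LC-MS-MS (MRM). Half-life derived.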

[5] = Solubility at pH 7.4; type: physicochemical; conditions: buffer
Summary of the method: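 10 mM DMSO stock diluted 50-fold into PBS pH 7.4 or MeOH. Shaken for 24 h at room temperature, centrifuged and filtered at 0.45 µm. Analysed by LC-MS-MS; solubility taken as the PBS/MeOH mass-signal area ratio.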

[6] = test system: Plasmodium falciparum; experiment: Antimalarial activity against chloroquine-resistant Plasmodium falciparum FcB1; type: functional, organism-based; summary of the method: as §3
[7] = Selectivity ratio, IC50 for pig APN /IC50 for Plasmodium falciparum FcB1 M1
Summary of the method: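 Ratio of IC50 values (APN/PfA-M1) from two parallel assays: native PfA-M1 purified from P. falciparum FcB1 (diluted 10-fold) and porcine kidney microsomal APN (diluted 600-fold), both in 25 mM Tris-HCl pH 7.4. Enzyme was preincubated 10 min at room temperature with inhibitor, then Leu-pNA added (0.3 mM solution). Kinetics were read at 405 nm, initial velocities normalized to no-inhibitor controls, and IC50 was taken from velocity–concentration plots.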

[8] = Distribution coefficient, log D at pH 7.4; type: physicochemical; conditions: octanol/water
Summary of the method: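 10 mM DMSO stock added to 1:1 octanol/PBS pH 7.4 and shaken for 2 h at room temperature. Phases separated and each quantified by LC-MS-MS. Log D taken as the log of the octanol/PBS concentration ratio from mass signals.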

[9] = target: T3, Aminopeptidase N (Plasmodium falciparum FcB1/Columbia) (UniProt O96935); experiment: Inhibition of Plasmodium falciparum FcB1 M1 aminopeptidase at 10 uM; summary of the method: as §1
T3 sequence (whole entry): T1 sequence (O96935 whole entry)

[10] = target: T4, Aminopeptidase N (Sus scrofa) (UniProt P15145); experiment: Inhibition of pig kidney microsomal APN at 10 uM; summary of the method: as §2
T4 sequence (whole entry): T2 sequence (P15145 whole entry)

SMILES | IC50 [1] [nM] | IC50 [2] [nM] | IC50 [3] [nM] | half-life [4] [h] | solubility [5] [µM] | IC50 [6] [nM] | Ratio IC50 [7] | logD [8] | inhibition [9] [%] | inhibition [10] [%]
O=C(NO)/C(=C\c1ccccc1)C(=O)NCc1ccc(F)cc1 | 6 | 1370 | 13000 | 22 | 198 (≈ 62.2 µg/mL) | 24000 | 229 | 1.1 |  | 
O=C(NCCCCc1ccccc1)c1cc2ccccc2n(O)c1=O | > 10000 | > 10000 |  |  |  |  |  |  |  | 
O=C(NO)C(Cc1ccccc1)C(=O)NCCCCc1ccccc1 (centres undefined) | 46 | > 10000 |  |  |  |  |  |  | 94 | 81
O=C(NO)/C(=C\c1ccccc1)C(=O)NCCCCc1ccccc1 | 13 | 3240 |  |  |  |  |  |  |  | 
O=C(NO)C(Cc1cccc(Oc2ccccc2)c1)C(=O)NCc1ccc(Cl)cc1 (centres undefined) | 130 | 2530 |  |  |  |  |  |  | 96 | 76
O=C(NO)C(Cc1cccc(Oc2ccccc2)c1)C(=O)NCc1ccccc1 (centres undefined) | 164 | > 10000 |  |  |  |  |  |  | 96 | 79
O=C(NCc1ccc(F)cc1)c1cc2ccccc2n(O)c1=O | > 10000 | > 10000 |  | > 48 |  |  |  |  |  | 
CC(C)CC(C(=O)NO)C(=O)NCc1cccc2ccccc12 (centres undefined) | 91 | 8580 |  |  |  |  |  |  |  | 
O=C(NO)C(Cc1cccc(Oc2ccccc2)c1)C(=O)N1CCC(Cc2ccccc2)CC1 (centres undefined) | 248 |  |  |  |  |  |  |  | 97 | 65
Cc1ccccc1CNC(=O)C(Cc1ccccc1)C(=O)NO (centres undefined) | 41 | 1310 |  |  |  |  |  |  | 95 | 85
O=C(NO)/C(=C/c1ccccc1)C(=O)NCc1ccc(F)cc1 | 330 | > 10000 |  |  |  |  |  |  |  | 
O=C(NO)C(Cc1ccccc1)C(=O)N1CCc2ccccc2C1 (centres undefined) | 253 |  |  |  |  |  |  |  | 84 | 50
O=C(NO)C(Cc1ccccc1)C(=O)NCc1ccccc1 (centres undefined) | 125 |  |  |  |  |  |  |  | 94 | 69
CC(C)CC(C(=O)NO)C(=O)NCc1ccc(F)cc1 (centres undefined) | 3900 |  |  |  |  |  |  |  | 85 | 92
O=C(NO)C(Cc1ccccc1)C(=O)NCc1ccc(F)cc1 (centres undefined) | 27 | 3620 | 57000 | 0.75 | > 200 | 59000 | 134 | 1.2 | 91 | 72
O=C(NO)C(Cc1ccccc1)C(=O)NCc1cccc(-c2ccccc2)c1 (centres undefined) | 1170 |  |  |  |  |  |  |  | 71 | 90
CC(C)CC(C(=O)NO)C(=O)NCc1ccccc1 (centres undefined) | 495 |  |  |  |  |  |  |  | 19 | 39
O=C(NO)C(Cc1ccccc1)C(=O)NC1Cc2ccccc2C1 (centres undefined) | 1930 |  |  |  |  |  |  |  | 26 | 61
O=C(NO)C(Cc1ccccc1)C(=O)NCc1ccc(Cl)cc1 (centres undefined) | 170 |  |  |  |  |  |  |  | 93 | 80
